This data set in a line: MTT cell toxicity assay. In kind it is cell-based. The settings on record: human, HeLa cells. The essentials: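 HeLa cells grown in DMEM with 10% heat-inactivated FBS and 1% penicillin/streptomycin, 5% CO2, 37 °C. Exponentially growing cells were seeded at 2–6 × 10^3 per well and left 24 h, then exposed to graded test compound concentrations for 48 h. MTT (5 mg/mL stock) was added for 2–4 h at 37 °C. Formazan was dissolved in DMSO and read at 492 nm. Mean ± SD, n = 3.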

These results are taken from publication PMC7606109 (Acta Pharmaceutica Sinica. B, 2020).

As to `NS(=O)(=O)NCCNc1nonc1C(=NO)Nc1ccc(F)c(Br)c1` [Epa, Epacadostat], the IC50 at 48 h is over 40 µM.
